From ChEMBL document CHEMBL5252510, “A Novel Potent Oral Series of VEGFR2 Inhibitors Abrogate Tumor Growth by Inhibiting Angiogenesis” (J Med Chem, 2016)
pIC50: −log10 of the molar value. Active and inactive are the calls of the source. No cut-off for these calls is given here.

Experiments:
[1] = target: T1, Vascular endothelial growth factor receptor 2 (Homo sapiens, UniProt P35968); assay: Inhibition of VEGF-induced human VEGFR2 autophosphorylation transfected in CHO cells measured after 2 hrs by chemiluminescence assay; type: cell-based
[2] = target: T1, Vascular endothelial growth factor receptor 2; assay: Inhibition of human recombinant GST-fused VEGFR2 kinase domain transphosphorylation expressed in baculovirus expression system using poly-Glu-Tyr (4:1) as substrate measured after 10 mins in presence of gamma-[33P]-ATP by scintillation counting analysis
[3] = target: Hepatocyte growth factor receptor (Homo sapiens) (UniProt P08581); assay: Inhibition of human recombinant GST-fused c-MET expressed in baculovirus expression system using poly-Glu-Tyr (4:1) as substrate measured after 10 mins in presence of gamma-[33P]-ATP by scintillation counting analysis
Summary of the method: (§1)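 GST-fused kinase domains were expressed in baculovirus and purified on glutathione-Sepharose. 10 min at ambient temperature, stopped with EDTA. Filter binding and scintillation counting. IC50 by linear regression of percent inhibition.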

[4] = target: Cyclin-dependent kinase 1 (Homo sapiens) (UniProt P06493); assay: Inhibition of human recombinant GST-fused CDK1 expressed in baculovirus expression system using poly-Glu-Tyr (4:1) as substrate measured after 10 mins in presence of gamma-[33P]-ATP by scintillation counting analysis; summary of the method: as §1
[5] = target: Fibroblast growth factor receptor 3 (Homo sapiens) (UniProt P22607); assay: Inhibition of human recombinant GST-fused FGFR3 expressed in baculovirus expression system using poly-Glu-Tyr (4:1) as substrate measured after 10 mins in presence of gamma-[33P]-ATP by scintillation counting analysis; summary of the method: as §1
BaF3 [6] = assay: Antiproliferative activity against mouse BaF3 cells expressing Bcr-ABL assessed as cell growth inhibition measured after 72 hrs by Alamar Blue assay; settings: BaF3, 72 h
BaF3 [7] = assay: Antiproliferative activity against mouse BaF3 cells expressing ERBB2 V659E mutant assessed as cell growth inhibition measured after 72 hrs by Alamar Blue assay; settings: BaF3, 72 h
BaF3 [8] = assay: Antiproliferative activity against mouse BaF3 cells expressing Tel-FGFR3 assessed as cell growth inhibition measured after 72 hrs by Alamar Blue assay; settings: BaF3, 72 h
BaF3 [9] = assay: Antiproliferative activity against mouse BaF3 cells expressing FLT3-ITD assessed as cell growth inhibition measured after 72 hrs by Alamar Blue assay; settings: BaF3, 72 h
BaF3 [10] = assay: Antiproliferative activity against mouse BaF3 cells expressing Tel-IGF-1R assessed as cell growth inhibition measured after 72 hrs by Alamar Blue assay; settings: BaF3, 72 h
BaF3 [11] = assay: Antiproliferative activity against mouse BaF3 cells expressing KIT D816V mutant assessed as cell growth inhibition measured after 72 hrs by Alamar Blue assay; settings: BaF3, 72 h
BaF3 [12] = assay: Antiproliferative activity against mouse BaF3 cells expressing Trp-MET assessed as cell growth inhibition measured after 72 hrs by Alamar Blue assay; settings: BaF3, 72 h
BaF3 [13] = assay: Antiproliferative activity against mouse BaF3 cells expressing PTC3-RET assessed as cell growth inhibition measured after 72 hrs by Alamar Blue assay; settings: BaF3, 72 h
BaF3 [14] = assay: Antiproliferative activity against mouse BaF3 cells expressing Tel-PDGFRbeta assessed as cell growth inhibition measured after 72 hrs by Alamar Blue assay; settings: BaF3, 72 h
BaF3 [15] = assay: Antiproliferative activity against mouse BaF3 cells assessed as cell growth inhibition measured after 72 hrs by Alamar Blue assay; settings: BaF3, 72 h
BaF3 [16] = assay: Antiproliferative activity against mouse BaF3 cells expressing NPM-ALK assessed as cell growth inhibition measured after 72 hrs by Alamar Blue assay; settings: BaF3, 72 h
HUVEC [17] = assay: Antiproliferative activity against VEGF-stimulated HUVEC cells assessed as cell growth inhibition measured after 24 hrs by BrdUrd incorporation based spectrophotometric analysis; settings: Homo sapiens
HUVEC [18] = assay: Antiproliferative activity against bFGF-stimulated HUVEC cells assessed as cell growth inhibition measured after 24 hrs by BrdUrd incorporation based spectrophotometric analysis; settings: Homo sapiens
Mus musculus [19] = species on record: Mus musculus; assay: Antiangiogenic activity in C57BL/6jNpa mouse harbouring mouse B16-BL6 cells assessed as reduction in K-trans level by measuring T/C ratio measured after 3 days by DCE-MRI assay; type: functional; settings: time 3 day
Summary of the method: (§2)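 C57BL/6JNpa mice bearing B16/BL6 cervical lymph-node metastases, at least 8 per group, anaesthetized and given contrast agent; DCE-MRI Ktrans and iAUEC (permeability) and Vp (plasma volume) measured before and again after daily treatment; change per mouse recorded, mean ± SEM, one-way ANOVA with Holm-Sidak comparisons versus vehicle.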

Mus musculus [20] = species on record: Mus musculus; assay: Antiangiogenic activity in C57BL/6jNpa mouse harbouring mouse B16-BL6 cells assessed as reduction in tumor plasma volume measured after 3 days by DCE-MRI assay relative to control; type: functional; parameters: scale not given: the % may be the effect or the level left; settings: time 3 day; summary of the method: as §2
B16-BL6 [21] = assay: Antitumor activity against mouse B16-BL6 cells implanted in C57BL/6jNpa mouse assessed as primary tumor growth inhibition at 100 mg/kg, po qd administered started on day 7 post implantation measured after 21 days relative to control; type: functional, organism-based; settings: time 7-21 day
Summary of the method: (§3)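 Female C57BL/6JNpa mice, 50000 B16/BL6 cells intradermally in both ear pinnae; primary tumor area (mm²) imaged days 7, 14, 21; randomized day 7 into groups of 5-6, oral dosing in PEG200 or PEG300 vehicle daily (or every 2 days) for 14 days; day 21 cervical lymph nodes weighed, metastasis lysates assayed for TIE-2 by ELISA; T/C ratios.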

B16-BL6 [22] = assay: Antitumor activity against mouse B16-BL6 cells implanted in C57BL/6jNpa mouse assessed as metastatic tumor growth inhibition at 100 mg/kg, po qd administered started on day 7 post implantation measured after 21 days relative to control; type: functional, organism-based; settings: time 7-21 day; summary of the method: as §3
B16-BL6 [23] = assay: Antitumor activity against mouse B16-BL6 cells implanted in C57BL/6jNpa mouse assessed as primary tumor growth inhibition by measuring T/C ratio at 100 mg/kg, po qd administered started on day 7 post implantation measured after 21 days; type: functional; settings: time 7-21 day; summary of the method: as §3
B16-BL6 [24] = assay: Antitumor activity against mouse B16-BL6 cells implanted in C57BL/6jNpa mouse assessed as metastatic tumor growth inhibition by measuring T/C ratio at 100 mg/kg, po qd administered started on day 7 post implantation measured after 21 days relative to control; type: functional; settings: time 7-21 day; summary of the method: as §3
Mus musculus [25] = species on record: Mus musculus; assay: Antiangiogenic activity in C57BL/6jNpa mouse harbouring mouse B16-BL6 cells assessed as reduction in K-trans level measured after 3 days by DCE-MRI assay relative to control; type: functional; parameters: scale not given: the % may be the effect or the level left; settings: time 3 day; summary of the method: as §2
Mus musculus [26] = species on record: Mus musculus; assay: Antiangiogenic activity in C57BL/6jNpa mouse harbouring mouse B16-BL6 cells assessed as reduction in iAUEC level measured after 3 days by DCE-MRI assay relative to control; type: functional; parameters: scale not given: the % may be the effect or the level left; settings: time 3 day; summary of the method: as §2
Mus musculus [27] = species on record: Mus musculus; assay: Antiangiogenic activity in C57BL/6jNpa mouse harbouring mouse B16-BL6 cells assessed as reduction in iAUEC level by measuring T/C ratio measured after 3 days by DCE-MRI assay; type: functional; settings: time 3 day; summary of the method: as §2
Mus musculus [28] = species on record: Mus musculus; assay: Antiangiogenic activity in C57BL/6jNpa mouse harbouring mouse B16-BL6 cells assessed as reduction in tumor plasma volume by measuring T/C ratio measured after 3 days by DCE-MRI assay; type: functional; settings: time 3 day; summary of the method: as §2
BN472 cell [29] = assay: Antitumor activity against rat BN472 cell implanted in Brown-Norway rat assessed as reduction in perfused blood vessels at 100 mg/kg, po qd measured upto 14 days by Hoechst staining based microscopic analysis; type: functional, organism-based; settings: time <= 14.0 day
Summary of the method: (§4)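 BN472-bearing Brown-Norway rats dosed orally; Hoechst dye i.v. shortly before sacrifice to mark perfused vessels; tumors cryosectioned at 10 micron, blocked in 10 % goat serum/0.1 % Triton X-100, stained with rabbit anti-Ki67 (1:200) or anti-caspase 3 (1:10) and fluorescent secondary antibodies; fluorescence microscopy.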

BN472 cell [30] = assay: Antitumor activity against rat BN472 cell implanted in Brown-Norway rat assessed as reduction in perfused blood vessels at 100 mg/kg, po qd measured upto 14 days by Ki67 staining based microscopic analysis; type: functional, organism-based; settings: time <= 14.0 day, in the assay text read “Hoechst dye staining” for “Ki67 staining”; summary of the method: as §4
BN472 cell [31] = assay: Induction of apoptosis in rat BN472 cell implanted in Brown-Norway rat assessed as effect on caspase 3 level at 100 mg/kg, po qd measured upto 14 days by microscopic analysis; type: functional, organism-based; settings: time <= 14.0 day
Summary of the method: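 BN472 fragments were grown in mammary fat pads of female Brown-Norway rats and dosed orally for 14 days. Hoechst dye was given i.v. 2 min before sacrifice. Excised tumors were cut as 10 micron frozen sections, blocked with 10 % normal goat serum/0.1 % Triton X-100 and stained with rabbit anti-rat caspase 3 (1:10), then a TRITC or FITC secondary. Read by fluorescence microscopy.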

CCN1CCN(Cc2ccc(NC(=O)Nc3ccc(Oc4cc(NC)ncn4)cc3)cc2C(F)(F)F)CC1 [AST-487]
pIC50 [1]: 6.64 | pIC50 [2]: 8.52

CCN(CC)CCNC(=O)c1c(C)[nH]c(/C=C2\C(=O)Nc3ccc(F)cc32)c1C [SUNITINIB]
inhibition [3]: Active | inhibition [4]: Active | inhibition [5]: Active | pIC50 (BaF3 [6]): 5.14 | pIC50 (BaF3 [7]): 5.41 | pIC50 (BaF3 [8]): 5.81 | pIC50 (BaF3 [9]): 7.46 | pIC50 (BaF3 [10]): 5.89 | pIC50 (BaF3 [11]): 5.83 | pIC50 (BaF3 [12]): 5.29 | pIC50 (BaF3 [13]): 6.53 | pIC50 (BaF3 [14]): 8.64 | pIC50 (BaF3 [15]): < 5.00 | pIC50 (BaF3 [16]): 5.94 | pIC50 (HUVEC [17]): 8.15 | pIC50 (HUVEC [18]): < 5.52

Clc1ccc(Nc2nnc(Cc3ccncc3)c3ccccc23)cc1.O=C(O)CCC(=O)O
T/C (Mus musculus [19]): 0.49 | Activity (Mus musculus [20]): 33% | Activity (B16-BL6 [21]): Active | Activity (B16-BL6 [22]): Active | pIC50 (BaF3 [6]): < 5.00 | pIC50 (BaF3 [7]): < 5.00 | pIC50 (BaF3 [8]): < 5.00 | pIC50 (BaF3 [9]): < 5.00 | pIC50 (BaF3 [10]): < 5.00 | pIC50 (BaF3 [11]): < 5.00 | pIC50 (BaF3 [12]): < 5.00 | pIC50 (BaF3 [13]): < 5.00 | pIC50 (BaF3 [14]): 7.12 | pIC50 (BaF3 [15]): < 5.00 | pIC50 (BaF3 [16]): < 5.00 | pIC50 (HUVEC [17]): 8.15 | pIC50 (HUVEC [18]): < 5.52 | T/C (B16-BL6 [23]): 0.44 | T/C (B16-BL6 [24]): 0.34 | Activity (Mus musculus [25]): 51% | Activity (Mus musculus [26]): 33% | T/C (Mus musculus [27]): 0.61 | T/C (Mus musculus [28]): 0.67 | Activity (BN472 cell [29]): Active | Activity (BN472 cell [30]): Active | Activity (BN472 cell [31]): Active
